Measurements as given in ChEMBL document CHEMBL2331160, “Trimeric hemibastadin congener from the marine sponge Ianthella basta” (J Nat Prod, 2013).
Active and inactive are the calls of the source. No cut-off for these calls is given here.

Key:
Focal adhesion kinase 1 = Focal adhesion kinase 1 (Homo sapiens, UniProt Q05397); assay: Inhibition of FAK (unknown origin)
Summary of the method: (§1)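 Biochemical (cell-free) assay within a panel of 24 protein kinases. Results reported as IC50 values. Procedure as described in earlier work.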

Insulin receptor = Insulin receptor (Homo sapiens, UniProt P06213); assay: Inhibition of INSR (unknown origin); summary of the method: as §1
[1] = biological target: T1, Receptor-type tyrosine-protein kinase FLT3 (Homo sapiens, UniProt P36888); assay: Inhibition of FLT3 (unknown origin)
T1 sequence (P36888 whole entry): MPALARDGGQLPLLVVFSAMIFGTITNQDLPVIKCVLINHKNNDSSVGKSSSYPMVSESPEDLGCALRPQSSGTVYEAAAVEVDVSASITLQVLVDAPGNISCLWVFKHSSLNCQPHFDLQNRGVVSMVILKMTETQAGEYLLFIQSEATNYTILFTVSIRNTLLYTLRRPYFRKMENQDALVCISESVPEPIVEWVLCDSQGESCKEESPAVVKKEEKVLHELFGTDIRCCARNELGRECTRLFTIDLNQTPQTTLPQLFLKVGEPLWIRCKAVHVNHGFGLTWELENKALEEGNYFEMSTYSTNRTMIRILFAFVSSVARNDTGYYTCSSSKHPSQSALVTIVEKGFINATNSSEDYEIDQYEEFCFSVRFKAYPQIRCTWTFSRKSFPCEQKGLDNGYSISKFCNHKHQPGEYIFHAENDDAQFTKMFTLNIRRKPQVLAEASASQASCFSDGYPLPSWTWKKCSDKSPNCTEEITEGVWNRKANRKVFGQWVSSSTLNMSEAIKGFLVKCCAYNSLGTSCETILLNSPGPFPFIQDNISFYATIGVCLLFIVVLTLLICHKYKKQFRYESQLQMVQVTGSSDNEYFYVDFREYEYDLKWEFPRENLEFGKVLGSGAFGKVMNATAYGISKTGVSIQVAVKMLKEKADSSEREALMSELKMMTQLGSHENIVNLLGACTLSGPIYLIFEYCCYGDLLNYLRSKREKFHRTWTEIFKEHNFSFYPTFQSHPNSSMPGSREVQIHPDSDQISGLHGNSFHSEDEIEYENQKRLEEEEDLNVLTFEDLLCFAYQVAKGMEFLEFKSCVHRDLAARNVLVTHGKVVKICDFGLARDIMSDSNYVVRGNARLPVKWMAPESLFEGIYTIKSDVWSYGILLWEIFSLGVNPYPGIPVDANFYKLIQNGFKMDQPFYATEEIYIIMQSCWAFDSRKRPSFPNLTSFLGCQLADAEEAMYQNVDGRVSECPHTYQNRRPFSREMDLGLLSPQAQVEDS
Summary of the method: (§2)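 Biochemical (cell-free) assay using a panel of 24 protein kinases. The read-out was the IC50.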

Ephrin type-B receptor 4 = Ephrin type-B receptor 4 (Homo sapiens, UniProt P54760); assay: Inhibition of EPHB4 (unknown origin); summary of the method: as §1
[2] = biological target: Receptor tyrosine-protein kinase erbB-2 (Homo sapiens, UniProt P04626); assay: Inhibition of ERBB2 (unknown origin); summary of the method: as §1
[3] = biological target: Epidermal growth factor receptor (Homo sapiens, UniProt P00533); assay: Inhibition of EGFR (unknown origin); summary of the method: as §1
[4] = biological target: Mitogen-activated protein kinase kinase kinase 8 (Homo sapiens, UniProt P41279); assay: Inhibition of COT (unknown origin); summary of the method: as §2
[5] = biological target: Cyclin-dependent kinase 4/cyclin D1 (Homo sapiens, UniProt P11802); assay: Inhibition of CDK4/cyclin-D1 (unknown origin); type: protein-complex assay; summary of the method: as §1
Chain of Cyclin-dependent kinase 4/cyclin D1 (P11802 whole entry): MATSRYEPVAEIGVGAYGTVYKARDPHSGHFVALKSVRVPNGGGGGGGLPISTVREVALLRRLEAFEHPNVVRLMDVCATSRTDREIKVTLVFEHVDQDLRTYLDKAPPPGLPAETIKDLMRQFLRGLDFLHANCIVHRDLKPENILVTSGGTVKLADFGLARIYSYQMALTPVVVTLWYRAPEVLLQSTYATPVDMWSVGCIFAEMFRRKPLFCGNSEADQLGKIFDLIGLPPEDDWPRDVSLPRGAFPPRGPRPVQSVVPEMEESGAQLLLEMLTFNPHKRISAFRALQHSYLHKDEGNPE
Chain of Cyclin-dependent kinase 4/cyclin D1 (P24385 whole entry, further chain): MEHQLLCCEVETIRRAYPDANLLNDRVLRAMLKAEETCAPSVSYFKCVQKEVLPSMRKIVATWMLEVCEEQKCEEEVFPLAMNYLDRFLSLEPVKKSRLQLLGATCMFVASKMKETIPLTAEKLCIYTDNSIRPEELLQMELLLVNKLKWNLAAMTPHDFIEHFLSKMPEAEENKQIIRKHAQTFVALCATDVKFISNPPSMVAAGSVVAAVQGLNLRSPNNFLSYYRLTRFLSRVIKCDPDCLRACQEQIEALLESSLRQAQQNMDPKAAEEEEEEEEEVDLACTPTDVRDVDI

[6] = biological target: Serine/threonine-protein kinase B-raf (Homo sapiens, UniProt P15056, V600E); assay: Inhibition of B-RAF V600E mutant (unknown origin); summary of the method: as §1
Aurora kinase B = Aurora kinase B (Homo sapiens, UniProt Q96GD4); assay: Inhibition of aurora-B (unknown origin); summary of the method: as §1
Chain of Aurora kinase B (Q96GD4 whole entry): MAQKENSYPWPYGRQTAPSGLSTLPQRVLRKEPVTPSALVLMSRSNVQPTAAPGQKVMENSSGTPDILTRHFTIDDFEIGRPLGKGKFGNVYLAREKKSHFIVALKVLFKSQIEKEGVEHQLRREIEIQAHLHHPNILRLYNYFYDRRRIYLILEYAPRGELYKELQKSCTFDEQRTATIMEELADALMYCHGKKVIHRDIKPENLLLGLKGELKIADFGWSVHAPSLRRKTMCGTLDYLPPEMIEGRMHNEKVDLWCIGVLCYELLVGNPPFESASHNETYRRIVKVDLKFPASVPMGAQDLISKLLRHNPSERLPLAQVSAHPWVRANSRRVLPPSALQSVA

Aurora kinase A = biological target: T2, Aurora kinase A (Homo sapiens, UniProt O14965); assay: Inhibition of aurora-A (unknown origin); summary of the method: as §1
T2 sequence (O14965 whole entry): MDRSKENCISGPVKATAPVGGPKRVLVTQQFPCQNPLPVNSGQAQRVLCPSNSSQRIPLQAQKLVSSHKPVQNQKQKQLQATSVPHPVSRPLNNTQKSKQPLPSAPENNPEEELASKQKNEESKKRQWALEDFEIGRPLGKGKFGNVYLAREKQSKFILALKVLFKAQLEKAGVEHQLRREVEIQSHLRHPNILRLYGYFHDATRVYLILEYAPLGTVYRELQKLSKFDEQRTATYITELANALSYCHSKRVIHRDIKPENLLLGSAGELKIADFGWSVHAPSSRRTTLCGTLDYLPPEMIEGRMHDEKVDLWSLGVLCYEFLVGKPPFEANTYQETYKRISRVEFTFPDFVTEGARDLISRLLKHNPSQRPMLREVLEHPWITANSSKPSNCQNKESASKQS

[7] = biological target: T3, NUAK family SNF1-like kinase 1 (Homo sapiens, UniProt O60285); assay: Inhibition of ARK5 (unknown origin); summary of the method: as §1
T3 sequence (O60285 whole entry): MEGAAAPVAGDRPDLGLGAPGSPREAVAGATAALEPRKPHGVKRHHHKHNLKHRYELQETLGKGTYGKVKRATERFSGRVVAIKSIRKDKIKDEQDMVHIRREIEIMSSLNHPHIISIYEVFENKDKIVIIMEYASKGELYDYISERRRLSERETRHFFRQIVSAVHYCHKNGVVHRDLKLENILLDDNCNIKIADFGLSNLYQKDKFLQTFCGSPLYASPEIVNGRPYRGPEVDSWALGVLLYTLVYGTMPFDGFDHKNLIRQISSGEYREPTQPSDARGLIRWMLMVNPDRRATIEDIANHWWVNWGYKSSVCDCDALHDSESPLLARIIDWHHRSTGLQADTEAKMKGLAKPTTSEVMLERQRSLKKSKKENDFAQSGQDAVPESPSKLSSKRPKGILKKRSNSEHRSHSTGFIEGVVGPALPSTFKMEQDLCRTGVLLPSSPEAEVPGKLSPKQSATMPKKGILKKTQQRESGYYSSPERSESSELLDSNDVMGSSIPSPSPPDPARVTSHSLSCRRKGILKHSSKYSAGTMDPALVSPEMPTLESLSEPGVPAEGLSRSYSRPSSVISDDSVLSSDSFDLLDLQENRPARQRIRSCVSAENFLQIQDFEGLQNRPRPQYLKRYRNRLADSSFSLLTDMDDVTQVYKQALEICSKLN

L5178Y = assay: Cytotoxicity against mouse L5178Y cells assessed as inhibition of cell proliferation by MTT assay; type: functional, cell-based
[8] = biological target: Vascular endothelial growth factor receptor 2 (Homo sapiens, UniProt P35968); assay: Inhibition of VEGFR2 (unknown origin); summary of the method: as §1
[9] = biological target: Vascular endothelial growth factor receptor 3 (Homo sapiens, UniProt P35916); assay: Inhibition of VEGFR3 (unknown origin); summary of the method: as §1
Chain of Vascular endothelial growth factor receptor 3 (P35916 whole entry): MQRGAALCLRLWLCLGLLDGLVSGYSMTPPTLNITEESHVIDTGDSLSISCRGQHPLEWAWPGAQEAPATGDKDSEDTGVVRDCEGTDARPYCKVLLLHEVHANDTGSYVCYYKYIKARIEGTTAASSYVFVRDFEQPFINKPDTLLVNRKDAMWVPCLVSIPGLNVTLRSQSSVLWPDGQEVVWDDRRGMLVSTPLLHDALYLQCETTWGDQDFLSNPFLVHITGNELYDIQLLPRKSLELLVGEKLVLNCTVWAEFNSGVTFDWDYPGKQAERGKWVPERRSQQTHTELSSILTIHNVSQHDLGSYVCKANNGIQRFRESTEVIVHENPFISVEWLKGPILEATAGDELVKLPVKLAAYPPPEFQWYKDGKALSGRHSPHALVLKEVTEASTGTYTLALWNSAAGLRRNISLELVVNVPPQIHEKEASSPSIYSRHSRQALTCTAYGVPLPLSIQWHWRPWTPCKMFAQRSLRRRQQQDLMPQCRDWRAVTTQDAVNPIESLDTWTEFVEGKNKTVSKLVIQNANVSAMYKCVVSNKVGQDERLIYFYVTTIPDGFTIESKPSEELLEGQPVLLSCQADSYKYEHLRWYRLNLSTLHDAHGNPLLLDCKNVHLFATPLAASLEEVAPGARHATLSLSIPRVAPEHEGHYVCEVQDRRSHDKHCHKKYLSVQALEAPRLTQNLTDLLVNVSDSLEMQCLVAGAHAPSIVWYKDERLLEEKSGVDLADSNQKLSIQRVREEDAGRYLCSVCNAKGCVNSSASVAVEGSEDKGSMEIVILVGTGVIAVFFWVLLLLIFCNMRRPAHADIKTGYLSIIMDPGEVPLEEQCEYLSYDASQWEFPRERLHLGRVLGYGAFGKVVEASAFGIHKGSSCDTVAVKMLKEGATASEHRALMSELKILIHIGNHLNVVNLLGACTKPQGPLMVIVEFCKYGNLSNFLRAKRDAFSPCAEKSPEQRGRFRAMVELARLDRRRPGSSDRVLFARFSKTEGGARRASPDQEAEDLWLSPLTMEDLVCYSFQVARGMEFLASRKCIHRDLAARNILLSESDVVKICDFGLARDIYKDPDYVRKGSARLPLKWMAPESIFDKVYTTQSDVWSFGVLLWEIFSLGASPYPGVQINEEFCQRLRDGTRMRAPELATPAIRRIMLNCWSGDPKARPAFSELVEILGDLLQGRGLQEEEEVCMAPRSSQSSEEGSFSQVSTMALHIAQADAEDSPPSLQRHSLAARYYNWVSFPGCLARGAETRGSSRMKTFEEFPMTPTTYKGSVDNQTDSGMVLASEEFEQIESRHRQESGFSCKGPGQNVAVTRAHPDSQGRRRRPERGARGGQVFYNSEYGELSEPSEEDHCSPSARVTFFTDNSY

Angiopoietin-1 receptor = Angiopoietin-1 receptor (Homo sapiens, UniProt Q02763); assay: Inhibition of TIE2 (unknown origin); summary of the method: as §1
[10] = biological target: Proto-oncogene tyrosine-protein kinase Src (Homo sapiens, UniProt P12931); assay: Inhibition of SRC (unknown origin); summary of the method: as §1
[11] = biological target: T4, Serine/threonine-protein kinase PLK4 (Homo sapiens, UniProt O00444); assay: Inhibition of SAK (unknown origin); summary of the method: as §1
T4 sequence (O00444 whole entry): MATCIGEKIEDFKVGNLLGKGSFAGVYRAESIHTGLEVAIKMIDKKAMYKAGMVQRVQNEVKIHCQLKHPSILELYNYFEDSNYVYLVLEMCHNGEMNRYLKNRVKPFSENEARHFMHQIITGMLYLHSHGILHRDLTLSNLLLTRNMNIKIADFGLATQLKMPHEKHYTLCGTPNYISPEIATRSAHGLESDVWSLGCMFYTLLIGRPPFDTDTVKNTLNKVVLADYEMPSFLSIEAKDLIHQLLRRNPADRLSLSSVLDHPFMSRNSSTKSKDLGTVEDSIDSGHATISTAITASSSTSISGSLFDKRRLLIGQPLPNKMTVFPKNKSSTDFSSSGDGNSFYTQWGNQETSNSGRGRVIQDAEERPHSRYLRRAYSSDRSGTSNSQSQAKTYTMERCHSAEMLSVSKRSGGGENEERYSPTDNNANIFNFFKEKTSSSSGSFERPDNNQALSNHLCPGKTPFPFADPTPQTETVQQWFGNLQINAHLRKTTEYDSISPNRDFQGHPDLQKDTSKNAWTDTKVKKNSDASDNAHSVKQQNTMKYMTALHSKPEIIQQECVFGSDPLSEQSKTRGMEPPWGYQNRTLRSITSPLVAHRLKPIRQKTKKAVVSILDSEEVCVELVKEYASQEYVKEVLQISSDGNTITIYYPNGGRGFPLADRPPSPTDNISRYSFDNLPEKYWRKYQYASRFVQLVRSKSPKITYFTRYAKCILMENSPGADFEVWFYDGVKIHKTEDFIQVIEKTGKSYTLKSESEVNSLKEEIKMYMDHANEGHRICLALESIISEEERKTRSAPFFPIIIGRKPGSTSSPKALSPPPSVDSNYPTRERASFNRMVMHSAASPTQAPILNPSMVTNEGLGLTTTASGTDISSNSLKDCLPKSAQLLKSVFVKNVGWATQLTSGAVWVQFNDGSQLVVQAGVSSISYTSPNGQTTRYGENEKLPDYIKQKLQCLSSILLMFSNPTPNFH

[12] = biological target: Platelet-derived growth factor receptor beta (Homo sapiens, UniProt P09619); assay: Inhibition of PDGFR-beta (unknown origin)
[13] = biological target: Hepatocyte growth factor receptor (Homo sapiens, UniProt P08581); assay: Inhibition of MET (unknown origin); summary of the method: as §1
Chain of Hepatocyte growth factor receptor (P08581 whole entry): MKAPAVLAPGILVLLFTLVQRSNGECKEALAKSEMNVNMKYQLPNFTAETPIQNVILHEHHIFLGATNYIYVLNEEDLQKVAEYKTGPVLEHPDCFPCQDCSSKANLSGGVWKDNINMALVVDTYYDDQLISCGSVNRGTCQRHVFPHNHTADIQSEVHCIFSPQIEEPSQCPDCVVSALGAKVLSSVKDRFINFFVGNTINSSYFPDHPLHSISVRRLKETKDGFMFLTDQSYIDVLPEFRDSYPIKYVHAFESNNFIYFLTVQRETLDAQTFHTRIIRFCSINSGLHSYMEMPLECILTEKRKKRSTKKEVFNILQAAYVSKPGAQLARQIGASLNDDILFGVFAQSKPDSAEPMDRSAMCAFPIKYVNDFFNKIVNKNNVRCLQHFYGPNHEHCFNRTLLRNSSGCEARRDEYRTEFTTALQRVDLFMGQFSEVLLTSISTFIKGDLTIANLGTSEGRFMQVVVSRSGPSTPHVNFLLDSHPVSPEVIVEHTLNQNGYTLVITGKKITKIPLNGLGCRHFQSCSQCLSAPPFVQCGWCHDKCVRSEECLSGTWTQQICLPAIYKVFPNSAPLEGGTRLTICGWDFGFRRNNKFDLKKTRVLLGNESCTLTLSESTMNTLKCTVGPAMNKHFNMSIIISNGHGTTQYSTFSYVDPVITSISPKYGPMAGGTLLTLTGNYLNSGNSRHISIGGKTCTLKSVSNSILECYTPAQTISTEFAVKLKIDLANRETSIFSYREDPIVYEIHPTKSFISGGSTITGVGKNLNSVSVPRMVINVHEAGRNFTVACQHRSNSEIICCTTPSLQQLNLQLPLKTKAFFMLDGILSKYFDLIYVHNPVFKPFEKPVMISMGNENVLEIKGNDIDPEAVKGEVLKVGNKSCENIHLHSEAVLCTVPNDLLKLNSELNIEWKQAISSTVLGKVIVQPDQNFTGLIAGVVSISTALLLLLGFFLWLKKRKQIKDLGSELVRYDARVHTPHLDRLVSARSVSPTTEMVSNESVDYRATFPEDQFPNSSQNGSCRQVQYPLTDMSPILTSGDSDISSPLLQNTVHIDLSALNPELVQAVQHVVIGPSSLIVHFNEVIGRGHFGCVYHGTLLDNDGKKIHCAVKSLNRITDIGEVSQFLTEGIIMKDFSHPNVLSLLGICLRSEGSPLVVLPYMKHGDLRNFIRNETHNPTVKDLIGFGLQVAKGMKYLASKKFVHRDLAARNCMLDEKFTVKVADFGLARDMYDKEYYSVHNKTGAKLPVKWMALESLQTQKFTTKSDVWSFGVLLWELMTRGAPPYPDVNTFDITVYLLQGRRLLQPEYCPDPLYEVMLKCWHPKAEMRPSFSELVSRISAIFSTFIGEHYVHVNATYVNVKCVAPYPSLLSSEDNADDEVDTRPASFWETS

[14] = biological target: Insulin-like growth factor 1 receptor (Homo sapiens, UniProt P08069); assay: Inhibition of IGF1R (unknown origin); summary of the method: as §1
Chain of Insulin-like growth factor 1 receptor (P08069 31-736 limits assumed): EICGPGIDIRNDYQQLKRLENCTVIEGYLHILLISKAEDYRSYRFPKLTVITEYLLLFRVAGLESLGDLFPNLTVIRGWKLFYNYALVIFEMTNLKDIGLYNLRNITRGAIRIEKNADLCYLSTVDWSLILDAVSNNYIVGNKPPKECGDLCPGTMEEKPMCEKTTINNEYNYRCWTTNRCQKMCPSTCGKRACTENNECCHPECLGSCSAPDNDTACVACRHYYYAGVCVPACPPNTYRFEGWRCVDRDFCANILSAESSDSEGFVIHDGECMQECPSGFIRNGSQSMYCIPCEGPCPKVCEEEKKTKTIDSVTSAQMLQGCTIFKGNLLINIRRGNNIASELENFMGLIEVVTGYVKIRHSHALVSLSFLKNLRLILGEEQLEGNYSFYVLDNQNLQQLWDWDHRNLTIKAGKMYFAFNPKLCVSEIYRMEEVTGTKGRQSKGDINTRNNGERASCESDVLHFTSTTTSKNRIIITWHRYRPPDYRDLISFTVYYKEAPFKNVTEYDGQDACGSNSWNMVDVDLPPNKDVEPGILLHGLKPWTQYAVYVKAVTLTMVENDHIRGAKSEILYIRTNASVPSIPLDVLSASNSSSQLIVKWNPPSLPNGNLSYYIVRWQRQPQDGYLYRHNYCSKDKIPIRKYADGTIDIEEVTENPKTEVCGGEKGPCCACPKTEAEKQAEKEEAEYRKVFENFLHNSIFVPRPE
Chain of Insulin-like growth factor 1 receptor (P08069 741-1367 limits assumed): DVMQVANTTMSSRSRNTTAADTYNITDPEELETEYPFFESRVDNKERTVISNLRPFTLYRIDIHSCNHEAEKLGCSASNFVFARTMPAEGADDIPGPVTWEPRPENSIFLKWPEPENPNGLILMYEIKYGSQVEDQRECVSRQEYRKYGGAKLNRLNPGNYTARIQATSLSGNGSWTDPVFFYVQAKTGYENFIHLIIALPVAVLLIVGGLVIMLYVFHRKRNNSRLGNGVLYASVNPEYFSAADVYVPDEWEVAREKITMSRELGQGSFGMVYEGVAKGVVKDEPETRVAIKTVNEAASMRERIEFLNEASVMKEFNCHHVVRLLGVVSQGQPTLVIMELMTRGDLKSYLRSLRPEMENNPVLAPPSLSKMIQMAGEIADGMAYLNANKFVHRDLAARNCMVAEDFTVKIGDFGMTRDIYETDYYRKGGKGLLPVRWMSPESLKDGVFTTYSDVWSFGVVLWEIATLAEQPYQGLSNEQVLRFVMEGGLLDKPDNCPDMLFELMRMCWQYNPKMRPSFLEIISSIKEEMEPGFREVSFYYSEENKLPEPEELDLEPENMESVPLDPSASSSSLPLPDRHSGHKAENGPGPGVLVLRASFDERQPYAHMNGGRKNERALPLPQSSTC

[15] = biological target: Casein kinase II subunit alpha (Homo sapiens, UniProt P68400); assay: Inhibition of CK2-alpha1 (unknown origin); summary of the method: as §1
[16] = biological target: Cyclin-dependent kinase 2/cyclin A (Homo sapiens, UniProt P24941); assay: Inhibition of CDK2/cyclin-A (unknown origin); type: protein-complex assay; summary of the method: as §1
[17] = biological target: RAC-alpha serine/threonine-protein kinase (Homo sapiens, UniProt P31749); assay: Inhibition of AKT1 (unknown origin); summary of the method: as §1
[18] = biological target: Serine/threonine-protein kinase PLK1 (Homo sapiens, UniProt P53350); assay: Inhibition of PLK1 (unknown origin); summary of the method: as §1

## O=C1N/C=C/c2ccc(c(Br)c2)Oc2cc(cc(Br)c2O)CCNC(=O)/C(=N/O)Cc2ccc(c(Br)c2)Oc2cc(cc(Br)c2O)C/C1=N\O [BASTADIN 7]
Focal adhesion kinase 1
  IC50: 7300 nM
Insulin receptor
  IC50: 4400 nM
[1]
  IC50: 2900 nM
Ephrin type-B receptor 4
  IC50: 7700 nM
[2]
  IC50: 2800 nM
[3]
  IC50: 1500 nM
[4]
  IC50: 3300 nM
[5]
  IC50: 2600 nM
[6]
  IC50: 4400 nM
Aurora kinase B
  IC50: 2600 nM
Aurora kinase A
  IC50: 3900 nM
[7]
  IC50: 3200 nM
L5178Y
  IC50: 5300 nM
[8]
  IC50: 1300 nM
[9]
  IC50: 3200 nM
Angiopoietin-1 receptor
  IC50: 1800 nM
[10]
  IC50: 2000 nM
[11]
  IC50: 1900 nM
[12]
  IC50: 10200 nM
[13]
  IC50: 2800 nM
[14]
  IC50: 1700 nM

## O=C(NCCc1ccc(O)c(Br)c1)/C(Cc1cc(Br)c(O)c(-c2cc(C/C(=N/O)C(=O)NCCc3ccc(O)c(Br)c3)cc(Br)c2O)c1)=N\O [BASTADIN 3]
Focal adhesion kinase 1
  IC50: 2100 nM
Insulin receptor
  IC50: 2900 nM
[1]
  IC50: 2400 nM
[2]
  IC50: 2100 nM
[3]
  IC50: 1300 nM
[4]
  IC50: 1600 nM
[5]
  IC50: 1500 nM
[15]
  IC50: 4100 nM
[16]
  IC50: 1600 nM
[6]
  IC50: 2700 nM
Aurora kinase B
  IC50: 500 nM
Aurora kinase A
  IC50: 100 nM
[7]
  IC50: 1800 nM
[17]
  IC50: 1900 nM
L5178Y
  inhibition: inactive
[8]
  IC50: 1200 nM
[9]
  IC50: 2800 nM
Angiopoietin-1 receptor
  IC50: 800 nM
[10]
  IC50: 1900 nM
[11]
  IC50: 4100 nM
[18]
  IC50: 3900 nM
[13]
  IC50: 1100 nM
[14]
  IC50: 2300 nM

## O=C1N/C=C/c2ccc(c(Br)c2)Oc2cc(ccc2O)CCNC(=O)/C(=N/O)Cc2cc(Br)c(c(Br)c2)Oc2cc(cc(Br)c2O)C/C1=N\O [BASTADIN 11]
L5178Y
  IC50: 3700 nM
